From ChEMBL document CHEMBL1268855 (J Nat Prod, 2010)
The source made the active and inactive calls. No cut-off for these calls is given here.

Tests used:
Neuraminidase [1] = target: T1, Neuraminidase (Influenza A virus, UniProt B4URF0); assay: Inhibition of Influenza A virus (A/chicken/Korea/01310/2001 (H9N2)) neuraminidase after 30 mins by spectrofluorimetric analysis
Neuraminidase [2] = target: T1, Neuraminidase; assay: Inhibition of Influenza A virus (A/Sw/Kor/CAH1/04 (H1N1) KCTC 11165BP neuraminidase after 30 mins by spectrofluorimetric analysis
Influenza A virus [3] = assay: Antiviral activity against influenza A virus A/PR/8/34(H1N1) infected in MDCK cells at 15.92 uM after 24 hrs by immunofluorescence assay; type: functional, organism-based
How it was run: (§1)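 MDCK cells on chamber slides infected with A/PR/8/34 at 1000 TCID50/mL for 2 h in infection medium (DMEM, 0.5% BSA, 1.5 µg/mL trypsin). Then cultured with compound in 5% FBS DMEM for 24 h at 37 °C. Cells fixed in 4% paraformaldehyde, permeabilised, stained with anti-M1 monoclonal antibody, FITC anti-mouse IgG secondary and DAPI. Fluorescence-positive cells counted by fluorescence microscopy.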

Influenza A virus [4] = assay: Antiviral activity against influenza A virus A/PR/8/34(H1N1) infected in MDCK cells assessed as protection against virus-induced cytopathic effect after 3 to 4 days by neutral red dye assay; type: functional
How it was run: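 Near-confluent MDCK monolayers (1 × 10^5 cells/well) inoculated with virus for 1 h, then medium replaced with DMEM containing 10 µg/mL trypsin plus compounds at several concentrations. Incubated 3-4 days at 37 °C, 5% CO2.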

Influenza A virus [5] = assay: Antiviral activity against influenza A virus A/PR/8/34(H1N1) infected in MDCK cells at 3.18 uM after 24 hrs by immunofluorescence assay; type: functional, organism-based; how it was run: as §1
MDCK = assay: Cytotoxicity against MDCK cells at 97.56 uM after 48 hrs by neutral red dye assay; type: cell-based, Canis lupus familiaris; details: dog

T1 sequence (B4URF0 whole entry): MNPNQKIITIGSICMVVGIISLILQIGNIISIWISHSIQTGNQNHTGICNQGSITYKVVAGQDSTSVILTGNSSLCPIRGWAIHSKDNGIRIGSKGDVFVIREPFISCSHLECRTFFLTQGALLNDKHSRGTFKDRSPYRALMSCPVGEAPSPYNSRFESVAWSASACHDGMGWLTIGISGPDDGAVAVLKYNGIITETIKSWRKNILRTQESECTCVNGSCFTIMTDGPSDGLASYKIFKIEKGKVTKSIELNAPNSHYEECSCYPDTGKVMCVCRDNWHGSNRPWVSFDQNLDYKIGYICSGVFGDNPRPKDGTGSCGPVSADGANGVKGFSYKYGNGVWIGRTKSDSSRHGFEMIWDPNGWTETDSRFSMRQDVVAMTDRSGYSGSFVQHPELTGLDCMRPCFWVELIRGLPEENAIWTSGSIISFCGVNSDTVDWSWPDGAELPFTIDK

Structure (SMILES) | IC50 (Neuraminidase [1]) [µM] | IC50 (Neuraminidase [2]) [µM] | also measured
COc1c(C)c(O)c(C)c2c1C(=O)C[C@@](O)(c1ccccc1)O2 | 285 | 283 | 
COc1c(C)c(O)c2c(c1C=O)O[C@H](c1ccccc1)CC2=O | 299 | 290 | 
Cc1c(O)c(C)c2c(c1O)C(=O)[C@H](O)[C@@H](c1ccccc1)O2 | 368 | 375 | 
COc1c(C)c(O)c(C)c(O)c1C(=O)/C=C/c1ccc(O)cc1 |  |  | Activity (Influenza A virus [3]): Active; CC50 (Influenza A virus [4]): > 120 µM; Activity (Influenza A virus [5]): Active
COc1c(C)c2c(c(O)c1C=O)C(=O)C[C@@H](c1ccccc1)O2 | 256 | 269 | 
COc1c(C)c(O)c(C)c(O)c1C(=O)/C=C/c1ccccc1O |  |  | CC50 (Influenza A virus [4]): > 120 µM
COc1c(C)c(O)c(C)c2occ(-c3ccccc3)c(=O)c12 | 391 | 431 | 
COc1c(C)c(O)c(C)c2oc(-c3ccccc3)cc(=O)c12 | 363 | 414 | 
Cc1c(O)cc(O)c2c1O[C@H](c1ccccc1)CC2=O | > 500 | > 500 | 
COc1c(C)c(O)c(C)c(O)c1C(=O)/C=C/c1ccccc1 |  |  | CC50 (Influenza A virus [4]): 78.4 µM
CCOC(=O)C1=C[C@@H](OC(CC)CC)[C@H](NC(C)=O)[C@@H](N)C1 [OSELTAMIVIR] |  |  | Activity (MDCK): 7%
COc1cc(O)c(C)c2c1C(=O)C[C@@H](c1ccccc1)O2 | > 500 | > 500 | 
COc1c(C)c(O)c2c(c1C)O[C@H](c1ccccc1)CC2=O | > 500 | > 500 | 
COc1cc(O)c(C)c(O)c1C(=O)/C=C/c1ccccc1 |  |  | CC50 (Influenza A virus [4]): 135 µM
Cc1c(O)c(C)c2c(c1O)C(=O)C[C@@H](c1ccccc1)O2 [DEMETHOXYMATTEUCINOL] | 319 | 334 | 
